Data as given in ChEMBL document CHEMBL2203068, “Antibacterial butenolides from the Korean tunicate Pseudodistoma antinboja” (2012).
Values after ≈ are worked out from the molar mass of the structure shown. Active and inactive are the calls of the source. No cut-off for these calls is given here.

Legend:
Staphylococcus aureus [1] = experiment: Antimicrobial activity against methicillin-resistant Staphylococcus aureus CCARM 3634 incubated for 24 hrs by microtiter broth dilution method; type: functional; details: CCARM 3634, 24 h
In short: (§1)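 Two-fold serial dilutions of compound in DMSO were made in Mueller Hinton broth in 96-well microtiter plates, with 0.64% DMSO final. Each well was inoculated with an overnight bacterial culture at 5 × 10⁵ cfu/mL and incubated at 37 °C for 24 h. MIC was the lowest concentration showing no visible growth.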

Salmonella typhimurium = experiment: Antimicrobial activity against Salmonella typhimurium ATCC 14028 incubated for 24 hrs by microtiter broth dilution method; type: functional, organism-based; details: Salmonella enterica subsp. enterica serovar Typhimurium
In short: (§2)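 Two-fold serial dilutions of compounds in DMSO were added to Mueller Hinton broth in 96-well microtiter plates (final 0.64% DMSO). Wells were inoculated with overnight bacterial culture at 5 × 10⁵ cfu/mL and incubated at 37 °C for 24 h. The MIC was the lowest concentration with no visible growth.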

Staphylococcus aureus [2] = experiment: Antimicrobial activity against Staphylococcus aureus ATCC 6538 incubated for 24 hrs by microtiter broth dilution method; type: functional; in short: as §2
Klebsiella pneumoniae = experiment: Antimicrobial activity against Klebsiella pneumoniae ATCC 4352 incubated for 24 hrs by microtiter broth dilution method; type: functional, organism-based; in short: as §2
[3] = system: Staphylococcus epidermidis; experiment: Antimicrobial activity against Staphylococcus epidermidis ATCC 12228 incubated for 24 hrs by microtiter broth dilution method; type: functional; in short: as §2
Staphylococcus aureus [4] = experiment: Antimicrobial activity against methicillin-sensitive Staphylococcus aureus CCARM 0204 incubated for 24 hrs by microtiter broth dilution method; type: functional; details: CCARM 0204, 24 h; in short: as §1
Bacillus subtilis = experiment: Antimicrobial activity against Bacillus subtilis ATCC 6633 incubated for 24 hrs by microtiter broth dilution method; type: functional; in short: as §2
Staphylococcus aureus [5] = experiment: Antimicrobial activity against methicillin-sensitive Staphylococcus aureus CCARM 3640 incubated for 24 hrs by microtiter broth dilution method; type: functional; details: CCARM 3640, 24 h; in short: as §1
Staphylococcus aureus [6] = experiment: Antimicrobial activity against methicillin-resistant Staphylococcus aureus CCARM 3635 incubated for 24 hrs by microtiter broth dilution method; type: functional; details: CCARM 3635, 24 h; in short: as §1
Escherichia coli = experiment: Antimicrobial activity against Escherichia coli ATCC 11775 incubated for 24 hrs by microtiter broth dilution method; type: functional, organism-based; in short: as §2
Staphylococcus aureus [7] = experiment: Antimicrobial activity against methicillin-resistant Staphylococcus aureus CCARM 3090 incubated for 24 hrs by microtiter broth dilution method; type: functional; details: CCARM 3090, 24 h; in short: as §1
Staphylococcus aureus [8] = experiment: Antimicrobial activity against methicillin-resistant Staphylococcus aureus CCARM 3089 incubated for 24 hrs by microtiter broth dilution method; type: functional; details: CCARM 3089, 24 h; in short: as §1
Kocuria rhizophila = experiment: Antimicrobial activity against Kocuria rhizophila ATCC 9341 incubated for 24 hrs by microtiter broth dilution method; type: functional; in short: as §2
Staphylococcus aureus [9] = experiment: Antimicrobial activity against methicillin-sensitive Staphylococcus aureus CCARM 0205 incubated for 24 hrs by microtiter broth dilution method; type: functional; details: CCARM 0205, 24 h; in short: as §1
Staphylococcus aureus [10] = experiment: Antimicrobial activity against methicillin-sensitive Staphylococcus aureus CCARM 0027 incubated for 24 hrs by microtiter broth dilution method; type: functional; details: CCARM 0027, 24 h; in short: as §1

Molecule	MIC (Staphylococcus aureus [1]) [µg/mL]	MIC (Salmonella typhimurium)	MIC (Staphylococcus aureus [2]; ATCC 6538, 24 h) [µg/mL]	MIC (Klebsiella pneumoniae)	MIC ([3]; ATCC 12228, 24 h) [µg/mL]	MIC (Staphylococcus aureus [4]) [µg/mL]	MIC (Bacillus subtilis; ATCC 6633, 24 h) [µg/mL]	MIC (Staphylococcus aureus [5]) [µg/mL]	MIC (Staphylococcus aureus [6]) [µg/mL]	MIC (Escherichia coli)	MIC (Staphylococcus aureus [7]) [µg/mL]	MIC (Staphylococcus aureus [8]) [µg/mL]	MIC (Kocuria rhizophila; ATCC 9341, 24 h) [µg/mL]	MIC (Staphylococcus aureus [9]) [µg/mL]	MIC (Staphylococcus aureus [10]) [µg/mL]	MIC (Staphylococcus aureus [2]) [µg/mL]	MIC [3] [µg/mL]	MIC (Bacillus subtilis) [µg/mL]	MIC (Kocuria rhizophila) [µg/mL]
COc1ccc(C=C2OC(=O)C=C2c2ccc(O)c(Br)c2)cc1	> 32	inactive	> 50	inactive	25 (≈ 67 µM)	> 32	50 (≈ 134 µM)	> 32	> 32	inactive	> 32	> 32	3.1 (≈ 8.31 µM)	> 32	> 32	–	–	–	–
CCCCCCCCCC(=O)N[C@@H](Cc1c[nH]c2ccccc12)C(=O)N[C@H](CC(N)=O)C(=O)N[C@@H](CC(=O)O)C(=O)N[C@@H]1C(=O)NCC(=O)N[C@@H](CCCN)C(=O)N[C@@H](CC(=O)O)C(=O)N[C@H](C)C(=O)N[C@@H](CC(=O)O)C(=O)NCC(=O)N[C@H](CO)C(=O)N[C@@H]([C@H](C)CC(=O)O)C(=O)N[C@@H](CC(=O)c2ccccc2N)C(=O)O[C@@H]1C	> 32	–	–	–	–	4 (≈ 2.47 µM)	–	16 (≈ 9.87 µM)	> 32	–	> 32	> 32	–	2 (≈ 1.23 µM)	16 (≈ 9.87 µM)	–	–	–	–
O=C1O/C(=C\c2cc(Br)c(O)c(Br)c2)C(c2cc(Br)c(O)c(Br)c2)=C1C(=O)c1cc(Br)c(O)c(Br)c1 [CADIOLIDE B]	1 (≈ 1.14 µM)	inactive	3.1 (≈ 3.55 µM)	inactive	3.1 (≈ 3.55 µM)	1 (≈ 1.14 µM)	3.1 (≈ 3.55 µM)	1 (≈ 1.14 µM)	0.5 (≈ 0.572 µM)	inactive	1 (≈ 1.14 µM)	1 (≈ 1.14 µM)	3.1 (≈ 3.55 µM)	2 (≈ 2.29 µM)	2 (≈ 2.29 µM)	–	–	–	–
O=C1O/C(=C\c2ccc(O)c(Br)c2)C(c2ccc(O)c(Br)c2)=C1C(=O)c1cc(Br)c(O)c(Br)c1 [CADIOLIDE C]	0.5 (≈ 0.698 µM)	inactive	0.4 (≈ 0.559 µM)	inactive	0.4 (≈ 0.559 µM)	0.25 (≈ 0.349 µM)	3.1 (≈ 4.33 µM)	< 0.13	< 0.13	inactive	0.25 (≈ 0.349 µM)	0.5 (≈ 0.698 µM)	0.2 (≈ 0.279 µM)	0.25 (≈ 0.349 µM)	0.5 (≈ 0.698 µM)	–	–	–	–
O=C1O/C(=C\c2ccc(O)c(Br)c2)C(c2cc(Br)c(O)c(Br)c2)=C1C(=O)c1cc(Br)c(O)c(Br)c1 [CADIOLIDE D]	1 (≈ 1.26 µM)	inactive	6.3 (≈ 7.93 µM)	inactive	0.8 (≈ 1.01 µM)	0.5 (≈ 0.629 µM)	6.3 (≈ 7.93 µM)	0.25 (≈ 0.315 µM)	0.25 (≈ 0.315 µM)	inactive	0.25 (≈ 0.315 µM)	0.5 (≈ 0.629 µM)	1.6 (≈ 2.01 µM)	0.25 (≈ 0.315 µM)	0.5 (≈ 0.629 µM)	–	–	–	–
O=C1O/C(=C\c2cc(Br)c(O)c(Br)c2)C(c2ccc(O)c(Br)c2)=C1C(=O)c1cc(Br)c(O)c(Br)c1 [CADIOLIDE E]	2 (≈ 2.52 µM)	inactive	3.1 (≈ 3.9 µM)	inactive	6.3 (≈ 7.93 µM)	2 (≈ 2.52 µM)	3.1 (≈ 3.9 µM)	0.25 (≈ 0.315 µM)	0.5 (≈ 0.629 µM)	inactive	1 (≈ 1.26 µM)	1 (≈ 1.26 µM)	0.2 (≈ 0.252 µM)	4 (≈ 5.03 µM)	2 (≈ 2.52 µM)	–	–	–	–
CC12C[C@@]34C=CC(=O)[C@@](C)(CCC(=O)Nc5c(O)ccc(C(=O)O)c5O)C3[C@H](CC1C4)O2 (stereo partly drawn) [PLATENSIMYCIN]	8 (≈ 18.1 µM)	–	–	–	–	4 (≈ 9.06 µM)	–	8 (≈ 18.1 µM)	8 (≈ 18.1 µM)	–	8 (≈ 18.1 µM)	8 (≈ 18.1 µM)	–	4 (≈ 9.06 µM)	4 (≈ 9.06 µM)	–	–	–	–
O=C1C=C(c2cc(Br)c(O)c(Br)c2)/C(=C/c2cc(Br)c(O)c(Br)c2)O1 [RUBROLIDE A]	8 (≈ 13.4 µM)	inactive	3.1 (≈ 5.2 µM)	inactive	1.6 (≈ 2.69 µM)	4 (≈ 6.71 µM)	1.6 (≈ 2.69 µM)	8 (≈ 13.4 µM)	8 (≈ 13.4 µM)	inactive	8 (≈ 13.4 µM)	8 (≈ 13.4 µM)	1.6 (≈ 2.69 µM)	4 (≈ 6.71 µM)	4 (≈ 6.71 µM)	–	–	–	–
O=C1C=C(c2ccc(O)c(Br)c2)/C(=C/c2cc(Br)c(O)c(Br)c2)O1 [RUBROLIDE J]	2 (≈ 3.87 µM)	inactive	3.1 (≈ 6 µM)	inactive	0.8 (≈ 1.55 µM)	2 (≈ 3.87 µM)	1.6 (≈ 3.09 µM)	2 (≈ 3.87 µM)	2 (≈ 3.87 µM)	inactive	2 (≈ 3.87 µM)	4 (≈ 7.74 µM)	6.3 (≈ 12.2 µM)	1 (≈ 1.93 µM)	2 (≈ 3.87 µM)	–	–	–	–
COc1ccc(C=C2OC(=O)C=C2c2cc(Br)c(O)c(Br)c2)cc1 [RUBROLIDE P]	> 32	inactive	> 50	inactive	50 (≈ 111 µM)	> 32	50 (≈ 111 µM)	> 32	> 32	inactive	> 32	> 32	6.3 (≈ 13.9 µM)	> 32	> 32	–	–	–	–
CN[C@H](CC(C)C)C(=O)N[C@H]1C(=O)N[C@@H](CC(N)=O)C(=O)N[C@H]2C(=O)N[C@H]3C(=O)N[C@H](C(=O)N[C@H](C(=O)O)c4cc(O)cc(O)c4-c4cc3ccc4O)[C@H](O)c3ccc(c(Cl)c3)Oc3cc2cc(c3O[C@@H]2O[C@H](CO)[C@@H](O)[C@H](O)[C@H]2O[C@H]2C[C@](C)(N)[C@H](O)[C@H](C)O2)Oc2ccc(cc2Cl)[C@H]1O [VANCOMYCIN]	–	–	–	–	–	0.25 (≈ 0.173 µM)	–	0.25 (≈ 0.173 µM)	–	–	–	–	–	< 0.13	–	–	–	–	–
GENTAMICIN	–	–	–	–	–	–	–	–	–	–	–	–	–	–	–	< 0.02	< 0.02	0.05	1.6
